Assay results: ChEMBL document CHEMBL4152271, “Polypharmacological profile of 1,2-dihydro-2-oxo-pyridine-3-carboxamides in the endocannabinoid system” (Eur J Med Chem, 2018)

Biological target: T1, Cannabinoid receptor 2 (Homo sapiens, UniProt P34972)
Test: Agonist activity at human CB2 receptor expressed in CHO cell membranes after 90 mins by [35S]GTPgammaS binding assay
Format: functional
Procedure, shortened: (§1)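 Membranes (5 µg) of hCB2-expressing cells in 50 mM Tris-HCl, 3 mM MgCl₂, 0.2 mM EDTA, 100 mM NaCl, 0.5% fatty acid-free BSA, pH 7.4, with 10 µM GDP and 0.1 nM [³⁵S]GTPγS. Kept on ice, started by vehicle or compound, 90 min at 30 °C. Nonspecific binding with 10 µM GTPγS. Filtered on GF/B, radioactivity counted. At least three experiments in triplicate, mean ± SD.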

T1 sequence (P34972 whole entry): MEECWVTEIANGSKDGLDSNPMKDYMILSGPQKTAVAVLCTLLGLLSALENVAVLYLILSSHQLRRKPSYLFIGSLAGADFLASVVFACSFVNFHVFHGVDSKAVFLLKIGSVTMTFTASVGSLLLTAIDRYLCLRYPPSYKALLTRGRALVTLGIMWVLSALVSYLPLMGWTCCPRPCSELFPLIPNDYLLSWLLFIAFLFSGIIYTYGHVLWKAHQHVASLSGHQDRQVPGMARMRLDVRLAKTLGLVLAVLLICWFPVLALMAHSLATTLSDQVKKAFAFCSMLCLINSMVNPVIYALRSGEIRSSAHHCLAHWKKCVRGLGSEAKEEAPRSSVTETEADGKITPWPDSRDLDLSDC

Row | Structure (SMILES) | EC50
1 | COc1ccc(C(=O)c2c(C)n(CCN3CCOCC3)c3cc(I)ccc23)cc1 | 0.167 µM

Biological target: T2, Monoglyceride lipase (Homo sapiens, UniProt Q99685)
T2 sequence (Q99685 whole entry): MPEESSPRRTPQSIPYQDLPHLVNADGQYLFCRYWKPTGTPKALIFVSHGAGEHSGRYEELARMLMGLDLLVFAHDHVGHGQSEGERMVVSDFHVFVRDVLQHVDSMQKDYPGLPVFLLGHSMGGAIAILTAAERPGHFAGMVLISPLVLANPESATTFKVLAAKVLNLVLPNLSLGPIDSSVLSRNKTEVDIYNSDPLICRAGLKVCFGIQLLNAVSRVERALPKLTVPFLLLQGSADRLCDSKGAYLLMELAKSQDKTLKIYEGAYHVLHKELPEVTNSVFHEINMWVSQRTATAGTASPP
Test: Inhibition of MAGL in human U937 cells using 2-OG containing […] as substrate preincubated for 30 mins followed by substrate addition and measured after 15 mins by liquid scintillation spectroscopic method
Format: cell-based
Procedure, shortened: (§2)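 U937 cell homogenate (100 µg) in 10 mM Tris-HCl, 1 mM EDTA, pH 8, 0.1% fatty acid-free BSA. Compound at 10 µM screening concentration, 30 min at 37 °C. FAAH: 100 nM AEA with 1 nM [³H]AEA tracer. MAGL: 1 µM 2-OG with 1 nM tritiated tracer. Both 15 min at 37 °C, stopped with CHCl₃:MeOH (1:1), aqueous phase counted.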

Row | Structure (SMILES) | IC50
2 | COc1ccc(-c2cn(Cc3ccc(F)cc3)c(=O)c(C(=O)NC3CCCCCC3)c2-c2ccccc2)cc1 | > 10 µM
3 | O=C(NC1CCCCCC1)c1c(-c2ccccc2)c(-c2ccccc2)cn(Cc2ccc(F)cc2)c1=O | > 10 µM
4 | COc1ccc(-c2c(Br)cn(Cc3ccc(F)cc3)c(=O)c2C(=O)NC2CCCCCC2)cc1 | > 10 µM
5 | COc1ccc(-c2ccn(Cc3ccc(F)cc3)c(=O)c2C(=O)NC2CCCCCC2)cc1 | > 10 µM

Biological target: T1, Cannabinoid receptor 2
Test: Agonist activity at human CB2 receptor expressed in CHO cell membranes after 90 mins by [35S]GTPgammaS binding assay relative to control
Format: functional
Procedure, shortened: as §1

Row | Structure (SMILES) | Emax
6 | COc1ccc(C(=O)c2c(C)n(CCN3CCOCC3)c3cc(I)ccc23)cc1 | 35%
7 | CCCCCCC(C)(C)c1ccc([C@@H]2C[C@H](O)CC[C@H]2CCCO)c(O)c1 | 196%

Biological target: T3, Monoacylglycerol lipase ABHD6 (Homo sapiens, UniProt Q9BV23)
T3 sequence (Q9BV23 whole entry): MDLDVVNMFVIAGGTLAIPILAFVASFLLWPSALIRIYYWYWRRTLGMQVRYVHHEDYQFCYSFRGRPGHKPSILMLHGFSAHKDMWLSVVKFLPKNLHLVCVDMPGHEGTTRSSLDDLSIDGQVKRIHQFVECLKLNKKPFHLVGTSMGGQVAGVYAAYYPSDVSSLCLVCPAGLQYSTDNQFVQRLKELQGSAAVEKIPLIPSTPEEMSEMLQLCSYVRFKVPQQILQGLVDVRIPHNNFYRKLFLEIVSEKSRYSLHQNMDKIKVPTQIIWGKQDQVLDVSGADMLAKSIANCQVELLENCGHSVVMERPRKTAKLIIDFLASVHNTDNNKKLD
Test: Inhibition of human ABHD6 expressed in HEK293 cells using 2-OG as substrate preincubated for 30 mins followed by substrate addition and measured after 5 mins by liquid scintillation spectroscopic method
Format: cell-based
Procedure, shortened: (§3)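 Homogenate (40 µg) of HEK293 cells stably transfected with hABHD6 or hABHD12, compound preincubated 30 min at 37 °C in […], 0.1% BSA, pH 7.6. DMSO vehicle; WWL70 10 µM or THL 20 µM as positive controls. 10 µM 2-OG added for 5 min at 37 °C, stopped with CHCl₃:MeOH. Aqueous phase counted; no-enzyme blanks and non-transfected HEK293 hydrolysis subtracted.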

Row | Structure (SMILES) | IC50
8 | COc1ccc(-c2cn(Cc3ccc(F)cc3)c(=O)c(C(=O)NC3CCCCCC3)c2-c2ccccc2)cc1 | > 10 µM
9 | O=C(NC1CCCCCC1)c1c(-c2ccccc2)c(-c2ccccc2)cn(Cc2ccc(F)cc2)c1=O | > 10 µM
10 | COc1ccc(-c2c(Br)cn(Cc3ccc(F)cc3)c(=O)c2C(=O)NC2CCCCCC2)cc1 | > 10 µM
11 | COc1ccc(-c2ccn(Cc3ccc(F)cc3)c(=O)c2C(=O)NC2CCCCCC2)cc1 | > 10 µM

Biological target: T4, Lysophosphatidylserine lipase ABHD12 (Homo sapiens, UniProt Q8N2K0)
T4 sequence (Q8N2K0 whole entry): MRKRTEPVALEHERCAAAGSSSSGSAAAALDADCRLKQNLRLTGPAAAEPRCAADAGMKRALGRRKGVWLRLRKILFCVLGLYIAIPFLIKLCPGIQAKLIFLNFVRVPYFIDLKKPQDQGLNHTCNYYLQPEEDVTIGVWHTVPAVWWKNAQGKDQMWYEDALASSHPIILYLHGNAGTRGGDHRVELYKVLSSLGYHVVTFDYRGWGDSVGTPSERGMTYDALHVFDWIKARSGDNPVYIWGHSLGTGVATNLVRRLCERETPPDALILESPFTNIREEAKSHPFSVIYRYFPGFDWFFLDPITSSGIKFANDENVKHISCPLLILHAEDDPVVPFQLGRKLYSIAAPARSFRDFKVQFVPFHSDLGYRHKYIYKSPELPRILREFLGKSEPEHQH
Test: Inhibition of human ABHD12 expressed in HEK293 cells using 2-OG as substrate preincubated for 30 mins followed by substrate addition and measured after 5 mins by liquid scintillation spectroscopic method
Format: cell-based
Procedure, shortened: as §3

Row | Structure (SMILES) | IC50
12 | COc1ccc(-c2cn(Cc3ccc(F)cc3)c(=O)c(C(=O)NC3CCCCCC3)c2-c2ccccc2)cc1 | > 10 µM
13 | O=C(NC1CCCCCC1)c1c(-c2ccccc2)c(-c2ccccc2)cn(Cc2ccc(F)cc2)c1=O | > 10 µM
14 | COc1ccc(-c2c(Br)cn(Cc3ccc(F)cc3)c(=O)c2C(=O)NC2CCCCCC2)cc1 | > 10 µM
15 | COc1ccc(-c2ccn(Cc3ccc(F)cc3)c(=O)c2C(=O)NC2CCCCCC2)cc1 | > 10 µM

Tested on: U-937
Test: Inhibition of [ethanolamine-1-3H]AEA/unlabeled AEA uptake in human U937 cells preincubated for 15 mins followed by [ethanolamine-1-3H]AEA/unlabeled AEA addition and measured after 15 mins by scintillation counting method
Format: functional, cell-based
Procedure, shortened: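 Intact U937 cells (0.5x10⁶ per sample) in RPMI, preincubated with compound for 15 min at 37 °C. Then 1 nM [ethanolamine-1-³H]AEA plus unlabeled AEA (final 100 nM) added for 15 min. Stopped by rapid filtration and ice-cold PBS/1% BSA washes, radioactivity counted. At least three experiments in triplicate, mean ± SD.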

Row | Structure (SMILES) | IC50
16 | COc1ccc(-c2cn(Cc3ccc(F)cc3)c(=O)c(C(=O)NC3CCCCCC3)c2-c2ccccc2)cc1 | > 10 µM
17 | O=C(NC1CCCCCC1)c1c(-c2ccccc2)c(-c2ccccc2)cn(Cc2ccc(F)cc2)c1=O | > 10 µM
18 | COc1ccc(-c2c(Br)cn(Cc3ccc(F)cc3)c(=O)c2C(=O)NC2CCCCCC2)cc1 | > 10 µM
19 | COc1ccc(-c2ccn(Cc3ccc(F)cc3)c(=O)c2C(=O)NC2CCCCCC2)cc1 | > 10 µM

Biological target: T1, Cannabinoid receptor 2
Test: Displacement of [3H]-CP55940 from human CB2 receptor expressed in CHO cell membranes after 90 mins
Procedure, shortened: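 Membranes expressing hCB1 or hCB2 (stably transfected CHO) in 50 mM Tris-HCl, 2.5 mM EDTA, 5 mM MgCl₂, 0.5% fatty acid-free BSA, pH 7.4. Nonspecific binding with 10 µM […]. GF/B filtration, radioactivity counted, Ki derived. Mean ± SD, at least 3 experiments in triplicate.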

Row | Structure (SMILES) | Ki
20 | COc1ccc(-c2cn(Cc3ccc(F)cc3)c(=O)c(C(=O)NC3CCCCCC3)c2-c2ccccc2)cc1 | > 10 µM
21 | O=C(NC1CCCCCC1)c1c(-c2ccccc2)c(-c2ccccc2)cn(Cc2ccc(F)cc2)c1=O | > 10 µM
22 | COc1ccc(-c2c(Br)cn(Cc3ccc(F)cc3)c(=O)c2C(=O)NC2CCCCCC2)cc1 | > 10 µM
23 | COc1ccc(-c2ccn(Cc3ccc(F)cc3)c(=O)c2C(=O)NC2CCCCCC2)cc1 | > 10 µM

Species on record: Homo sapiens
Test: Selectivity ratio of Ki for human CB1 receptor to Ki for human CB2 receptor
Procedure, shortened: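 Membranes expressing hCB1 or hCB2 (stably transfected CHO) in 50 mM Tris-HCl, 2.5 mM EDTA, 5 mM MgCl₂, 0.5% fatty acid-free BSA, pH 7.4. Incubated with compound and 0.5 nM [³H]CP55,940 for 90 min at 30 °C. Nonspecific binding with 10 µM […]. GF/B filtration, radioactivity counted, Ki derived. Mean ± SD, at least 3 experiments in triplicate.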

Row | Structure (SMILES) | Ratio Ki
24 | COc1ccc(-c2cn(Cc3ccc(F)cc3)c(=O)c(C(=O)NC3CCCCCC3)c2-c2ccccc2)cc1 | 2 to 54
25 | O=C(NC1CCCCCC1)c1c(-c2ccccc2)c(-c2ccccc2)cn(Cc2ccc(F)cc2)c1=O | 2 to 54
26 | COc1ccc(-c2c(Br)cn(Cc3ccc(F)cc3)c(=O)c2C(=O)NC2CCCCCC2)cc1 | 2 to 54
27 | COc1ccc(-c2ccn(Cc3ccc(F)cc3)c(=O)c2C(=O)NC2CCCCCC2)cc1 | 2 to 54

Biological target: Cannabinoid receptor 1 (Homo sapiens, UniProt P21554)
Sequence (P21554 whole entry): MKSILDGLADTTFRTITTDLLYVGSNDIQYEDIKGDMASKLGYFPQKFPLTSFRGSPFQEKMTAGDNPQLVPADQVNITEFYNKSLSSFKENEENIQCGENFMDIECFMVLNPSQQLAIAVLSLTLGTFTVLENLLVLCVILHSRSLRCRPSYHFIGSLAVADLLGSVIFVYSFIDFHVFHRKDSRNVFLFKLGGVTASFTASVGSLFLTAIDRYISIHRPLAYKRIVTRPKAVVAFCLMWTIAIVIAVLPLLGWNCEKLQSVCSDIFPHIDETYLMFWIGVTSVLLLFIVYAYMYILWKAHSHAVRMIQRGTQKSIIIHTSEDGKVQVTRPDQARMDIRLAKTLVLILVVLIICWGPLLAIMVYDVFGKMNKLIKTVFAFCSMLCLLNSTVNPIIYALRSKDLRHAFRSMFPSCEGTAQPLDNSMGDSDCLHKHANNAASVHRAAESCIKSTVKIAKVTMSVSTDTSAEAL
Test: Displacement of [3H]-CP55940 from human CB1 receptor expressed in CHO cell membranes after 90 mins

Row | Structure (SMILES) | Ki
28 | COc1ccc(-c2cn(Cc3ccc(F)cc3)c(=O)c(C(=O)NC3CCCCCC3)c2-c2ccccc2)cc1 | > 10 µM
29 | O=C(NC1CCCCCC1)c1c(-c2ccccc2)c(-c2ccccc2)cn(Cc2ccc(F)cc2)c1=O | > 10 µM
30 | COc1ccc(-c2c(Br)cn(Cc3ccc(F)cc3)c(=O)c2C(=O)NC2CCCCCC2)cc1 | > 10 µM
31 | COc1ccc(-c2ccn(Cc3ccc(F)cc3)c(=O)c2C(=O)NC2CCCCCC2)cc1 | > 10 µM

Biological target: T5, Fatty-acid amide hydrolase 1 (Homo sapiens, UniProt O00519)
T5 sequence (O00519 whole entry): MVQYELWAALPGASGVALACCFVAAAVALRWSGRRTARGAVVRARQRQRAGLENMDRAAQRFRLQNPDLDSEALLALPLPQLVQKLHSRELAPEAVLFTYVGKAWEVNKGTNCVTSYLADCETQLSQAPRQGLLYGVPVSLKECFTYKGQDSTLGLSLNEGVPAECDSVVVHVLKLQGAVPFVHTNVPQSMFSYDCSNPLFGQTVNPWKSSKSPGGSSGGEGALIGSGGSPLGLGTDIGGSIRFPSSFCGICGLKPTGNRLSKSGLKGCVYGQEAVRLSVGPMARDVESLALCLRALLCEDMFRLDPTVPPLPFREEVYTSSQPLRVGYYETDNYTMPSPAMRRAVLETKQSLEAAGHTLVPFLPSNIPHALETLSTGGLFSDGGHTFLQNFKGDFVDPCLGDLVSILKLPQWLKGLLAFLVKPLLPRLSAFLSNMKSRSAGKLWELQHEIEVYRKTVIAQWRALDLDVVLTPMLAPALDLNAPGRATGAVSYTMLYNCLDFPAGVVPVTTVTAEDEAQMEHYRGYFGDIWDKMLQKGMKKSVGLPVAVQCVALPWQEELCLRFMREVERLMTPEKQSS
Test: Inhibition of FAAH in human U937 cells using AEA containing [ethanolamine-1-3H]AEA as substrate preincubated for 30 mins followed by substrate addition and measured after 15 mins by liquid scintillation spectroscopic method
Format: cell-based
Procedure, shortened: as §2

Row | Structure (SMILES) | IC50
32 | COc1ccc(-c2cn(Cc3ccc(F)cc3)c(=O)c(C(=O)NC3CCCCCC3)c2-c2ccccc2)cc1 | > 10 µM
33 | O=C(NC1CCCCCC1)c1c(-c2ccccc2)c(-c2ccccc2)cn(Cc2ccc(F)cc2)c1=O | > 10 µM
34 | COc1ccc(-c2c(Br)cn(Cc3ccc(F)cc3)c(=O)c2C(=O)NC2CCCCCC2)cc1 | > 10 µM
35 | COc1ccc(-c2ccn(Cc3ccc(F)cc3)c(=O)c2C(=O)NC2CCCCCC2)cc1 | > 10 µM
